Experimental data pooled from the literature.
Lines come from different studies, so protocols differ.

| SMILES | test system | conditions | measurement | result |
| --- | --- | --- | --- | --- |
| CC(=O)Nc1nnc(N2CCN([C@@H](C)c3ccc4c(c3)OCO4)CC2)s1 | rabbit, plasma | 1 µM | fraction unbound | 0.059 |
| C=CC(=O)N(C)CCOc1c(N)ncnc1-c1cc(F)cc(NC(=O)c2ccc(C3CC3)cc2F)c1C | human, blood | oral, 30 mg, single dose, healthy volunteers | Tmax | 0.5 h |
| Oc1c(Br)cc(Cl)c2cccnc12 | Sprague-Dawley rat, plasma | subcutaneous, 10 mg/kg | MRT | 7.8 h |
| CC(C)n1cc(C#N)c2cc(-n3cc(C(=O)O)cn3)ccc21 | male human, plasma | oral, 600 mg, single dose, fasted, healthy volunteers | Tmax | 2.5 h |
| Cc1cn2nc(-c3cc(=O)n4cc(N5CCNC6(CC6)C5)ccc4n3)cc(C)c2n1 | rat, plasma | – | fraction unbound | 0.16 |
| CC(C)(O)c1ccccc1-c1ccc2[nH]c(/C=C/c3ccc(C(F)(F)F)cc3)nc2c1 | male human, plasma | oral, 1 mg, single dose, fasted | Tmax | 4.44 h |
| O=C(Nc1cc(F)c(F)c(F)c1)c1ccc(F)c(S(=O)(=O)NCc2cccc(B(O)O)c2)c1 | male Sprague-Dawley rat, plasma | oral, 20 mg/kg | MRT(0-t) | 0.84 h |
| CCOC(=O)[C@@]12C[C@@H]1[C@@H](n1ccc3c(NC)nc(C#Cc4ccc(Cl)s4)nc31)[C@H](O)[C@@H]2O | male Sprague-Dawley rat, plasma | oral, 1 mg/kg | MRT | 2.34 h |
| CCc1cc(C(=O)NC)c2nccc(N3CCc4c(cc(Cn5ccnc5)cc4-c4cn(C)nc4C(F)(F)F)C3=O)c2c1 | male Sprague-Dawley rat, plasma | oral, 50 mg/kg, single dose | MRT(0-inf) | 2.2 h |
| C[C@@H](Nc1cc(F)cc(F)c1)c1cc(C(=O)N(C)C)cc2c(=O)cc(N3CCOCC3)oc12 | human, plasma | oral, 240 mg, patients | Tmax | 2 h |
